Shown are actives, neighbours in structure and some others; about 5.1% of the full set was active somewhere.
STAT1 blocker = reduces IFN-gamma driven STAT1 reporter signal. NIH 3T3 STAT1-luciferase reporter, luminescence. inhibition, % at 5.5 µM. actives 0.35% (n = 200,000);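 active = inhibition above a set limit, the mean inhibition across all tested compounds plus 3 SD, cut at about 34% in these data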;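 also: 0% = IFN-gamma with DMSO and 100% = IFN-gamma with 300 µM nifuroxazide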
STAT3 inh = inhibitors of IL-6 induced STAT3 signaling. U3A cells, IL-6 STAT3-luciferase reporter, luminescence; host cell line lacks STAT1. inhibition, % at 5.5 µM. actives 0.89% (n = 190,000). AID 862;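 active = inhibition above the mean inhibition across all screened compounds plus 3 SD, cut at about 44% in these data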;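 also: 0% = DMSO only wells and 100% = 100 µM nifuroxazide control wells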
APP 5'UTR act = activates APP 5'UTR luciferase reporter. SH-SY5Y APP 5'UTR luciferase reporter, luminescence; zero percent = DMSO vehicle wells. activation, % at 2 µM. actives 1% (n = 190,000). AID 1276;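 active = activation above a set limit, based on mean plus 3 SD of controls, cut at about 140% in these data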
STAT3 act-1 = increases IL-6 driven STAT3 reporter signal | U3A cells, IL-6 STAT3-luciferase reporter, luminescence; 100% = signal with IL-6 EC80 alone | activation (% of control), % at 5.6 µM | actives 0.91% (n = 190,000);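 active = activation above the screen-wide mean of compound activation plus 3 SD, cut at about 130% in these data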;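 also: 0% = background luminescence of wells with medium and substrate only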
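Detection: reporter luminescence signal / Assay system: STAT1-lacking human U3A cells, STAT3 luciferase reporter / Incubation: compound pre-incubation 1 h before IL-6, then 6 h stimulation at 37 °C / Control set: IL-6-only high control / Read-out: % activation relative to IL-6 control / Probe or stimulus: Interleukin-6, 33 ng/mL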
STAT1 act-1 = activators of IFN-gamma induced STAT1 signaling; NIH 3T3 STAT1-luciferase reporter, luminescence; 100% = IFN-gamma alone, no compound; activation (% of control), % at 5.5 µM; actives 2.6% (n = 200,000);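 active = activation above the screen-wide mean activation plus 3 SD, cut at about 130% in these data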;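 also: raw ratio to IFN-gamma control signal so 100% means no change and 0% no light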
NF-kB neuron act = compounds increasing NF-kB expression in human neuronal cells. actives 1.6% (n = 190,000). NF-kB reporter expression; active compounds read high. AID 1239. fold change at 12.5 µM; in the data active = fold change above about 3.3
STAT3 act-2 = STAT3 activation, confirmation assay; shares compounds with STAT3 act-1; U3A STAT3-luciferase reporter, IL-6 potentiation, luminescence; U3A cells lack STAT1; 100 means same as IL-6 alone; potentiation (% of control), % at 5.7 µM; actives 64% (n = 1,200); AID 1267;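 active = percent activation of the STAT3 luciferase reporter above a set limit taken from the earlier primary screen, cut at about 130% in these data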;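 also: 0% = background signal of medium plus substrate and 100% = median of IL-6 with DMSO wells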
NFkB act STAT3ct = counter-screen for STAT3 activators: NF-kappaB activation | shares compounds with STAT3 act-1 | human cells, NF-kappaB reporter activation | activation (% of control), % at 5.7 µM | actives 11% (n = 1,200); in the data active = activation above about 120%;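 also: reporter induced by TNF-alpha stimulation; 100% = median of stimulated DMSO wells and 0% = no signal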
STAT1 act-2 = counter-screen for STAT3 activators: STAT1 activation | shares compounds with STAT3 act-1 | NIH 3T3 STAT1-luciferase reporter, IFN-gamma, luminescence | activation (% of control), % at 5.7 µM | actives 13% (n = 1,200) | AID 1318;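 active = activation above the solvent-only control well mean plus 3 SD, set per screening run, cut at about 120% in these data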;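 also: 100% = IFN-gamma with DMSO median signal so 100% means no change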
* = called active by the depositor; · = not tested or not shown.

SMILES | STAT1 blocker | STAT3 inh | APP 5'UTR act | STAT3 act-1 | STAT1 act-1 | NF-kB neuron act | STAT3 act-2 | NFkB act STAT3ct | STAT1 act-2
Nc1nc2nc(-c3ccccc3)cc(=O)n2[nH]1 | -5.6 | -8.8 | -2.7 | 107.6 | 105.1 | 1.02 | · | · | ·
COc1ccc(CCNC(=O)COc2ccc(C)nc2[N+](=O)[O-])cc1OC | -2.3 | 2.5 | -9.2 | 105.3 | 102.4 | 1.16 | · | · | ·
CCOc1ccccc1-c1n[nH]c(=S)o1 | -3.7 | -85.9 | -7.6 | 173.4* | 103.6 | 0.93 | 156.0* | 104.0 | 96.2
COc1ccc(C2=Nn3c(nnc3-c3ccccc3OC)SC2)cc1OC | 5.5 | -53.7 | -95.8 | 149.9* | 95.0 | 1.42 | 126.7 | 128.4* | 94.3
CC1CC(C)CN(C(=O)CSC2=Nc3ccccc3C3=NC(Cc4c[nH]c5ccccc45)C(=O)N23)C1 (centres undefined) | -8.2 | -47.5 | 0.3 | 140.2* | 107.5 | 1 | 129.4 | 105.0 | 109.2
O=C(CN1CCC(NC(=O)c2ccco2)CC1)Nc1ccccc1[N+](=O)[O-] | 6.4 | -39.8 | 3.8 | 137.6* | 92.2 | 0.91 | 144.0* | 104.4 | 91.7
CC(C)(C)NC(=O)COC(=O)/C=C/c1ccccc1[N+](=O)[O-] | 10.6 | -8.9 | -0.8 | 106.0 | 90.2 | 1.23 | · | · | ·
COc1ccc(Nc2nc(N3CCCC3)c3ccccc3n2)cc1 | 13.8 | 21.6 | -19.1 | 85.4 | 85.8 | 0.44 | · | · | ·
S=C(Nc1ccccc1Cl)N(Cc1ccccc1)Cc1cccnc1 | 11.9 | 13.6 | 10.2 | 98.0 | 88.4 | 1.1 | · | · | ·
COc1ccc(N(CC(=O)NCCSc2ccccn2)S(C)(=O)=O)cc1 | 4.0 | -3.5 | 5.9 | 104.2 | 96.3 | 1.15 | · | · | ·
COc1ccc(Br)cc1/C=N/Nc1cccc(C(=O)O)c1 | -8.6 | -9.8 | 17.8 | 103.8 | 107.9 | 1.75 | · | · | ·
Cc1ccc(C(=O)N/N=C\c2cccs2)cn1 | -20.6 | 22.8 | -6.6 | 88.9 | 118.1 | 1.5 | · | · | ·
CCn1c(=O)c(C(=O)Nc2ccsc2C(=O)OC)c(O)c2ccccc21 | 1.3 | -52.0 | -9.7 | 137.9* | 98.8 | 1.55 | 151.0* | 94.0 | 102.0
CCOC(=O)C1(Cc2ccc(OC)cc2)CCN(C(=O)c2cc3ccccc3[nH]2)CC1 | -20.2 | -68.3 | 56.7 | 156.5* | 119.6 | 1.46 | 147.5* | 109.2 | 116.6
O=C(Nc1nnc(CC(=O)N2CCOCC2)s1)c1cccs1 | 0.6 | -52.9 | -5.7 | 147.3* | 96.3 | 1.17 | 98.5 | 105.9 | 105.5
C=CCNC(=S)NNC(=O)c1ccncc1 | -1.1 | -2.6 | 8.8 | 103.8 | 99.6 | 1.09 | · | · | ·
CC1=NOC(=O)/C1=C\c1ccc(-c2cccc(Cl)c2)o1 | -0.8 | -37.1 | -17.9 | 137.4* | 100.8 | 1.13 | 115.8 | 110.1 | 105.3
Cc1ccc(NC(=O)C2=C(O)CCn3c2nc2ccccc23)cc1 | -12.1 | -47.1 | -12.3 | 149.2* | 111.1 | 0.93 | 123.9 | 101.3 | 103.8
[O-]/C(=C(\C(=S)Nc1cccc2ccccc12)[n+]1ccccc1)c1cccs1 | -1.0 | -34.1 | 9.8 | 143.1* | 99.2 | 0.79 | 136.3* | 105.7 | 91.8
COc1cc(C2C(C#N)=C(N)Oc3cc(O)ccc32)cc(OC)c1OC (centres undefined) | 9.9 | -9.9 | -94.5 | 112.2 | 90.9 | 1.03 | · | · | ·
O=C(COC(=O)Cc1ccc(Br)cc1)NC1CCCCCC1 | 2.8 | 5.2 | -11.6 | 98.7 | 95.7 | 1.27 | · | · | ·
CCCSc1nnc(Sc2nnnn2-c2ccccc2)s1 | 10.3 | -83.4 | -94.5 | 177.7* | 90.5 | 1.23 | 147.4* | 102.7 | 90.1
COc1ccc(CC(=O)Nc2ccccc2C(=O)N2CCOCC2)cc1OC | -0.5 | 8.3 | -3.9 | 94.2 | 100.0 | 0.95 | · | · | ·
Cc1ccc(Oc2ccc(Cl)cc2NC(=O)c2ccc(F)cc2F)cc1 | 2.8 | -14.5 | -9.0 | 112.2 | 97.5 | 0.96 | · | · | ·
COc1ccc(C(=O)NNC(=O)C(=O)NC(C)c2ccccc2)cc1OC (centres undefined) | -5.8 | 2.9 | -4.3 | 98.7 | 104.3 | 1.11 | · | · | ·
SMILES | STAT1 blocker | STAT3 inh | APP 5'UTR act | STAT3 act-1 | STAT1 act-1 | NF-kB neuron act | STAT3 act-2 | NFkB act STAT3ct | STAT1 act-2
C/C(=N\Nc1nc2ccccc2[nH]1)c1cc2ccccc2o1 | -7.7 | -49.2 | 106.1 | 143.3* | 106.9 | 1.01 | 175.9* | 122.0* | 134.1*
CCSc1nc2sc3c(c2c(=O)[nH]1)CCc1ccccc1-3 | -0.7 | -46.1 | -16.8 | 143.8* | 100.6 | 0.75 | 152.3* | 109.0 | 93.9
COC(=O)c1ccccc1NC1=C/C(=N\S(=O)(=O)c2cccs2)c2ccccc2C1=O | -9.9 | -36.1 | -17.8 | 137.5* | 109.2 | 0.6 | 108.4 | 112.6 | 110.2
COc1cccc(CNc2cccc3cccnc23)c1O | 3.9 | -9.2 | 19.0 | 109.6 | 92.1 | 0.44 | · | · | ·
Fc1ccccc1C1c2[nH]c3ccccc3c2CCN1CCCn1cccn1 (centres undefined) | -6.6 | -44.2 | -6.6 | 144.0* | 104.3 | · | 132.6 | 101.7 | 93.0
Clc1ccc(SCCOCCN2CCc3ccccc3C2)cc1 | 5.3 | -27.8 | -3.0 | 137.1* | 93.6 | 0.8 | 122.5 | 107.7 | 97.4
CCOC(=O)CN1C(=O)C(O)(c2c(C)[nH]c3ccccc23)c2ccccc21 (centres undefined) | 9.3 | -75.4 | -7.5 | 166.8* | 91.5 | 0.91 | 126.5 | 107.0 | 93.8
Cn1c(CSCc2ccccc2)nnc1SCC(=O)Nc1ccc(C(=O)O)cc1 | -0.4 | 8.4 | 15.5 | 97.5 | 98.4 | 1.19 | · | · | ·
Cc1ccc(C(=O)N2CCN(S(C)(=O)=O)C2)cc1 | 2.7 | 2.9 | -4.1 | 105.2 | 97.5 | 1.07 | · | · | ·
CCSc1ccccc1C(=O)NC1CCCCC1 | -6.5 | 3.0 | 10.2 | 101.4 | 102.8 | 1.07 | · | · | ·
CC(C)C1CC(CCN)(Cc2ccccc2)CCO1 (centres undefined) | -2.0 | 0.6 | 0.2 | 101.5 | 100.1 | 0.89 | · | · | ·

Source: PubChem BioAssay
